Molecules are shown by their SMILES. ≈ marks a conversion by molar mass, not a printed value. Calls of active or inactive are those of the source. No cut-off for these calls is given here.

For data set [1], the target named is T1, Dual specificity tyrosine-phosphorylation-regulated kinase 1B (Homo sapiens, UniProt Q9Y463). The data set is described as follows: Inhibition of recombinant Dyrk1B (unknown origin) using FITC-Asp-His-Thr-Gly-Phe-Leu-Thr-Glu-Tyr-Val-Ala-Thr-Arg-NH2 as substrate after 60 mins.
T1 sequence (Q9Y463 whole entry): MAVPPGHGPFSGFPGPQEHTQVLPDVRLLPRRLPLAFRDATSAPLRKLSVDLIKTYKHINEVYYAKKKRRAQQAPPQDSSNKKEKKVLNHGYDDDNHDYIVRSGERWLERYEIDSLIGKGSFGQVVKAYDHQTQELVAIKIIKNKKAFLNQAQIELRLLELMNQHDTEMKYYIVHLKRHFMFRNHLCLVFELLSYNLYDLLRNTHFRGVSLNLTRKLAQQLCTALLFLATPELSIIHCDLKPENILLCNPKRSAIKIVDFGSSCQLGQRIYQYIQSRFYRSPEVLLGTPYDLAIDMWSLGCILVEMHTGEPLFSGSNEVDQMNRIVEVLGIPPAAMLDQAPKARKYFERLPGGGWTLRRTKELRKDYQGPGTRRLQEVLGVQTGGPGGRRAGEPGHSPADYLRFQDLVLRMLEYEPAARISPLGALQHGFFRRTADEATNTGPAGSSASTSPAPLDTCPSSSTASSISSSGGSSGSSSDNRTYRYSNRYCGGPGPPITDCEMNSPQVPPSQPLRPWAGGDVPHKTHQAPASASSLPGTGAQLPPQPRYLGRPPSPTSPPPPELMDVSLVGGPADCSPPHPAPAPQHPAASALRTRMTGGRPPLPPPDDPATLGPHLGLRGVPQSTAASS
Data set [2] concerns the target T2, Dual specificity protein kinase TTK (Homo sapiens, UniProt P33981).
T2 sequence (P33981 whole entry): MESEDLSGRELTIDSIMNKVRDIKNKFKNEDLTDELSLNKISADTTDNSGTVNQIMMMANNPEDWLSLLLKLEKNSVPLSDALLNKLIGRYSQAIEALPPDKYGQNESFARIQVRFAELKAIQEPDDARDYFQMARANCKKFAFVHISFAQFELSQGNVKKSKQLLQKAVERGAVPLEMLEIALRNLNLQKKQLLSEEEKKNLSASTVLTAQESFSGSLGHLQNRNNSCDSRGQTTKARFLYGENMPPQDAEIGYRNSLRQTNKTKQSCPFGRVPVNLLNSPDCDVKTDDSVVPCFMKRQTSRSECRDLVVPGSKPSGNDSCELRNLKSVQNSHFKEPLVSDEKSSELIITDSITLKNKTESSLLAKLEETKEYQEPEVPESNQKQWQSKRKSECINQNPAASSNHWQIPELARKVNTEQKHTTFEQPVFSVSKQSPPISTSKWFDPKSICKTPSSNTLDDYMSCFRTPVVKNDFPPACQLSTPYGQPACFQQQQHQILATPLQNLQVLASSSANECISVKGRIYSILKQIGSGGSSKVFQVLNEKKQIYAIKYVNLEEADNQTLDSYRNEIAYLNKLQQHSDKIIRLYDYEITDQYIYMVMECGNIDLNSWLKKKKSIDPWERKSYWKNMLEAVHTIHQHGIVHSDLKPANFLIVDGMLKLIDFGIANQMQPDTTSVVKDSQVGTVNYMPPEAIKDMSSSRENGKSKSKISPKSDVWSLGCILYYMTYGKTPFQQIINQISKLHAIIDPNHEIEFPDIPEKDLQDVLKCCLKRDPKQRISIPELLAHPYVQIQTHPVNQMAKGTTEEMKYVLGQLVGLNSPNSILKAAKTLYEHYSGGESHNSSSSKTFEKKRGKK
The data set is described as follows: Inhibition of human wild-type TTK (514 to 795) expressed in insect sf9 cells.

The target in data set [3] is Insulin-like growth factor 1 receptor (Homo sapiens, UniProt P08069). The data set is described as follows: Inhibition of human recombinant N-terminal His6-tagged IGF-1R using fluorescence substrate after 80 mins by caliper off-chip incubation mobility shift assay.
Insulin-like growth factor 1 receptor, sequence (P08069 31-736 limits assumed): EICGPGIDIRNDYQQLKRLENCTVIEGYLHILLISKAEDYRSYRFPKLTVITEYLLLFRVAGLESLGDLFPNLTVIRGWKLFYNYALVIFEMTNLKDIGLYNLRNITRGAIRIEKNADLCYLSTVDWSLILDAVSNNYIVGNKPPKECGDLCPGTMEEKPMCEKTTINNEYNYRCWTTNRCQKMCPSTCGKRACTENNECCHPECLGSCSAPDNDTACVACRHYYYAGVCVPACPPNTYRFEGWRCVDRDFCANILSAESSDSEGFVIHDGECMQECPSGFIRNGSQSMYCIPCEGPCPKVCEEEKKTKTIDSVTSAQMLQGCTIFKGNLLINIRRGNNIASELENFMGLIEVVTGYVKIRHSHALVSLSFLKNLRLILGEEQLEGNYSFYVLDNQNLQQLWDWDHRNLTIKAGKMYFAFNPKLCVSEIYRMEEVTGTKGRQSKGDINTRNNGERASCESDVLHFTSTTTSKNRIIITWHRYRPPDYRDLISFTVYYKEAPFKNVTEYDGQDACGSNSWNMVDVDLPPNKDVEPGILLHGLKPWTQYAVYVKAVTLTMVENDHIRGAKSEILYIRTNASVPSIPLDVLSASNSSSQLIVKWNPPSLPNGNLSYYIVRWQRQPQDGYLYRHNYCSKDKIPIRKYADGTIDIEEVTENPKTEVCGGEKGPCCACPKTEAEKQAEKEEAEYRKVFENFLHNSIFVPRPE
Insulin-like growth factor 1 receptor, sequence (P08069 741-1367 limits assumed): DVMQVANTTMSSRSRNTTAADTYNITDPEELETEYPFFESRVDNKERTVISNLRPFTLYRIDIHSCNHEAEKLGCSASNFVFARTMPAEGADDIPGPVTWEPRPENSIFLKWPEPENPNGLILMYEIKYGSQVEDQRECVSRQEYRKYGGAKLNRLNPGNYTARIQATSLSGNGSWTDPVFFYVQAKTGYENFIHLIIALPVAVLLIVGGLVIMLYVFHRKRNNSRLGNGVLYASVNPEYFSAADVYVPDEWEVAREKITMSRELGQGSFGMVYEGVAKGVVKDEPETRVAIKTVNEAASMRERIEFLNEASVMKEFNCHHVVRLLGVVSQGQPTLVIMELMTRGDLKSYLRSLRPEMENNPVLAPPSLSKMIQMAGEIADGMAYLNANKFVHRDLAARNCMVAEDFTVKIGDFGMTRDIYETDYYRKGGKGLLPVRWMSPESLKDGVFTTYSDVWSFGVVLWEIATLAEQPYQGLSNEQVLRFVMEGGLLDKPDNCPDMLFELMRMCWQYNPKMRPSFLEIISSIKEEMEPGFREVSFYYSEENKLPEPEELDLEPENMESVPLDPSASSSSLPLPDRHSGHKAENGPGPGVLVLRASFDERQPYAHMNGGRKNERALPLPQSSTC
Data set [4] is described as follows: Clearance in Wistar Han rat plasma at 2 umol/kg. The data set is classed as ADME, cell-free.
Data set [5] can be described thus: Permeability across human Caco2 cells. The class given is ADME, cell-based. As to conditions: caco-2. (In general: Passage across Caco-2 layers is used to estimate intestinal permeability.)
For data set [6], the target named is Cyclin-dependent kinase 2 (Homo sapiens, UniProt P24941). Briefly: Inhibition of human recombinant full length C-terminal His6-tagged CDK2 expressed in baculovirus infected Sf21 insect cells using fluorescence substrate after 60 mins by caliper off-chip incubation mobility shift assay.
Data set [7] can be described thus: Oral bioavailability in Wistar Han rat at 3 umol/kg. The data set is classed as ADME, organism-based. The note with it: in vivo.
Data set [8] is described as follows: Intrinsic clearance in Wistar Han rat hepatocytes assessed per 10^6 cells. The data set is classed as ADME, cell-based, Hepatocyte. As to conditions: read-out: CLH. Put shortly: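 Intrinsic clearance in Wistar Han rat hepatocytes, expressed as μL/min/1 × 10⁶ cells.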
A short description of data set [9]: Aqueous solubility of the compound at pH 7.4. The class given is physicochemical. As to conditions: buffer.
The target in data set [10] is T1, Dual specificity tyrosine-phosphorylation-regulated kinase 1B. The data set is described as follows: Inhibition of human full length C-terminal c-Myc tagged Dyrk1B phosphorylation overexpressed in monkey COS1 cells after 5 hrs by ELISA. The class given is cell-based, COS-1. A general note: In an ELISA, binding on a coated surface is turned into a signal by an enzyme label.

Data set [11] addresses T3, Dual specificity tyrosine-phosphorylation-regulated kinase 2 (Homo sapiens, UniProt Q92630).
T3 sequence (Q92630 whole entry): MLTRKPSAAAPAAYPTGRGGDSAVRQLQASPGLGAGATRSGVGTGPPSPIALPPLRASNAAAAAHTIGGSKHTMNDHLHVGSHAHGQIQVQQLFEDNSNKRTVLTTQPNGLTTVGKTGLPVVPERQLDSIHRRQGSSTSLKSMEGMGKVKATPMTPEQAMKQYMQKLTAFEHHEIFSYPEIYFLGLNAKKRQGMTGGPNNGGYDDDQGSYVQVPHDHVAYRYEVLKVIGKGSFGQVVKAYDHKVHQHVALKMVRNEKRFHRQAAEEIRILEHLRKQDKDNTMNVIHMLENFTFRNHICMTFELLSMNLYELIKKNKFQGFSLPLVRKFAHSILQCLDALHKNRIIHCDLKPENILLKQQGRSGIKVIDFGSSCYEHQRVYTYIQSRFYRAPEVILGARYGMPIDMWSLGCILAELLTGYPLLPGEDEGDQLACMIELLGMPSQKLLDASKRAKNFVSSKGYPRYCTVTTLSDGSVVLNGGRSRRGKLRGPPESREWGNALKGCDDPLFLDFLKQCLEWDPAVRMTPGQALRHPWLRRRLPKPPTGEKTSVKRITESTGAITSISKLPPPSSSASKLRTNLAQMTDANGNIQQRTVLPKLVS
Briefly: Inhibition of Dyrk2 (unknown origin).

A further data set has as its system A-375. Briefly: Cytotoxicity against human A375 cells at 1.33 uM after 72 hrs by calcein green AM/propidium iodide staining-based assay in presence of AZD6244 relative to control. The class given is functional, cell-based. Put shortly:
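A375 melanoma cells treated with AZD6244 with or without Dyrk1B inhibitor at 1.33 μM for 72 h. Viability by calcein green AM and propidium iodide staining; percentage of dead cells is mean and SEM of at least two separate experiments.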

In the case of `COc1cc(OC2CCN(C)CC2)ccc1Nc1nccc(-c2c[nH]c3cnccc23)n1`, the concentration for half-maximal inhibition (IC50) (as a rule, the concentration needed to halve the response being measured) in [1] was found to be 0.14 µM; in data set [2], 0.02 µM; in data set [3], 3.3 µM.
For the molecule `Cn1cc(-c2ccnc(-c3ccc(S(C)(=O)=O)cc3)n2)c2ccncc21`, the IC50 in data set [1] is 0.012 µM; in data set [6], over 100 µM; in data set [3] it was over 10 µM; in data set [10], 0.81 µM. Also, the clearance (commonly a measure of how efficiently the substance is removed, as volume per time) in [4] was determined as 23 mL/min/kg. Moreover, in data set [5], the permeability result is recorded as “permeable”. The bioavailability – broadly, dose-corrected exposure relative to a reference, in per cent – in data set [7] amounted to 37%. In addition, the hepatocyte CLint in data set [8] amounted to 8 µL/min/1e6 cells. In data set [9], the concentration in solution (solubility) was 2 µM (≈ 0.729 µg/mL).
On to `COc1cc(N2CCN(C)CC2)ccc1Nc1nccc(-c2cn(C)c3cnccc23)n1`, for which the IC50 in data set [11] was 0.19 µM; in [6], 4.47 µM; in data set [3], 0.779 µM. The clearance in data set [4] was 27 mL/min/kg. Also, the bioavailability in [7] was found to be 22%. In the data set on A-375, the outcome was inactive. Also, in data set [8], the hepatocyte CLint was determined as 18 µL/min/1e6 cells. In addition, in data set [9], the solubility (commonly the concentration that dissolves in the medium under given conditions) is over 755 µM.

Values taken from ChEMBL document CHEMBL3421608, “Discovery and optimization of a novel series of Dyrk1B kinase inhibitors to explore a MEK resistance hypothesis” (J Med Chem, 2015).
